Data on seven molecules can be found in ChEMBL document CHEMBL1140016, “Arylpropanolamines: selective beta3 agonists arising from strategies to mitigate phase I metabolic transformations” (Bioorg Med Chem Lett, 2007).

A value given as a limit tells only on which side of the number the result lay.

Assay [1] has as its target T1, Beta-3 adrenergic receptor (Homo sapiens, UniProt P13945). As to the kind of experiment: Intrinsic activity at human cloned adrenergic beta3 receptor expressed in CHO cells assessed as cAMP accumulation relative to isoproterenol. It is filed as functional, cell-based.
Target sequence in this assay (P13945 whole entry, looked up): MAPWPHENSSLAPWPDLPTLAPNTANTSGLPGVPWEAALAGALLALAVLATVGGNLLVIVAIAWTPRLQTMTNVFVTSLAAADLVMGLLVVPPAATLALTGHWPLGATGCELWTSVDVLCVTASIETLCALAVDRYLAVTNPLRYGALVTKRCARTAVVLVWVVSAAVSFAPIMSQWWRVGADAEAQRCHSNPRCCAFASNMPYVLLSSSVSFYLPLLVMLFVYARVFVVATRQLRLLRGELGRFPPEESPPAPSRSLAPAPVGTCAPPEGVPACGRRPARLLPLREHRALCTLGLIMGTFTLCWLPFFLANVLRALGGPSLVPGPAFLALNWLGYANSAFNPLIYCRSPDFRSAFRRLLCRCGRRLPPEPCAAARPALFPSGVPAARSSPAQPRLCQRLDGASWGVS
Assay [2] relates to African green monkey. As to the kind of experiment: Effect on potassium levels in African green monkey serum at 0.1 mg/kg, iv. In kind it is functional, Chlorocebus sabaeus. Also on record: unit not given beside the values. The gist of the method: (§1)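 Single iv dose given to ketamine-sedated African green monkeys, either 0.1 or 0.5 mg/kg as the line states. Three read-outs were recorded after dosing: change in serum free fatty acids (β3 lipolysis), change in serum K+ (a decrease is β2-mediated) and change in heart rate (β1/β2 tachycardia). Changes were tested for significance at P < 0.05.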

The test system of assay [3] is African green monkey. The assay can be described thus: Effect on tachycardia in African green monkey assessed as change in heart rate at 0.1 mg/kg, iv. In kind it is functional, Chlorocebus sabaeus. The method in brief: as §1
Assay [4] deals with African green monkey. As to the kind of experiment: Effect on lipolysis in iv dosed African green monkey. It is filed as functional. The conditions noted are these: Chlorocebus sabaeus. The gist of the method:
(§2)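 Compounds were given iv to ketamine-sedated African green monkeys across a range of doses. Lipolysis ED50 (mg/kg) came from the rise in serum free fatty acids. Onset doses were the lowest doses giving a statistically significant rise in heart rate (β1) or fall in serum K+ (β2). Each margin is the onset dose divided by the lipolysis ED50.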

In assay [5] the test system is African green monkey. As to the kind of experiment: Ratio of serum potassium concentration to ED50 for lipolysis in African green monkey. It is filed as functional, Chlorocebus sabaeus. The gist of the method: as §2
Assay [6] relates to African green monkey. The assay can be described thus: Ratio of effect on tachycardia to ED50 for lipolysis in African green monkey. In kind it is functional, Chlorocebus sabaeus. The gist of the method:
as §2

The subject of assay [7] is African green monkey. As to the kind of experiment: Effect on African green monkey assessed as change in free fatty acid level at 0.1 mg/kg, iv. In kind it is functional, Chlorocebus sabaeus. The gist of the method: as §1
For assay [8], the target named is T1, Beta-3 adrenergic receptor. As to the kind of experiment: Displacement of [125I]iodocyanopindolol from cloned human adrenergic beta-3 receptor expressed in CHO cells. It is filed as cell-based.
Target sequence in this assay (P13945 whole entry): as the sequence (P13945 whole entry, looked up) above
In assay [9] the target is Beta-1 adrenergic receptor (Homo sapiens, UniProt P08588). The assay can be described thus: Displacement of [125I]iodocyanopindolol from human cloned adrenergic beta-1 receptor expressed in CHO cells. In kind it is cell-based.
Beta-1 adrenergic receptor, sequence (P08588 whole entry): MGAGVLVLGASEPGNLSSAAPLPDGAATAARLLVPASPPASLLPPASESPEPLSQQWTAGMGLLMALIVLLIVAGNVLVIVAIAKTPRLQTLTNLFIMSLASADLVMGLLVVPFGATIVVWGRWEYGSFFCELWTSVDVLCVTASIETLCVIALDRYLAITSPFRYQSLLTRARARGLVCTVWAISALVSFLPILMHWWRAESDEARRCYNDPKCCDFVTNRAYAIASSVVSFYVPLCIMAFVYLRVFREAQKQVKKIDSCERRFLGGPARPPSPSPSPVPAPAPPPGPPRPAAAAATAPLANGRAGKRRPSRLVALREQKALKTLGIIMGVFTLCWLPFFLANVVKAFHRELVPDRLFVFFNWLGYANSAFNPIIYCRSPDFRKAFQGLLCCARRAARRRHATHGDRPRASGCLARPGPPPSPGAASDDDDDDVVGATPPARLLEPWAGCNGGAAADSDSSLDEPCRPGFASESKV
For assay [10], the species on record is Homo sapiens. As to the kind of experiment: Selectivity ratio of Ki for human adrenergic beta-1 receptor to Ki for human adrenergic beta-3 receptor.
Assay [11] is filed under the species Homo sapiens. As to the kind of experiment: Selectivity ratio of Ki for adrenergic beta2 receptor Ki for adrenergic beta-3 receptor.
Assay [12] has as its target Beta-2 adrenergic receptor (Homo sapiens, UniProt P07550). As to the kind of experiment: Displacement of [125I]iodocyanopindolol from human cloned adrenergic beta-2 receptor expressed in CHO cells. It is filed as cell-based.
Assay [13] addresses Beta-1 adrenergic receptor (Cavia porcellus) (UniProt B0FL73). As to the kind of experiment: Intrinsic activity at adrenergic beta-1 receptor in spontaneously beating guinea pig atria assessed as acceleration in contraction relative to isoproterenol.
In assay [14] the test system is African green monkey. As to the kind of experiment: Effect on free fatty acid level in African green monkey serum at 0.5 mg/kg, iv. It is filed as functional, Chlorocebus sabaeus. The gist of the method:
as §1

The subject of assay [15] is African green monkey. The assay can be described thus: Effect on African green monkey serum assessed as potassium concentration at 0.5 mg/kg, iv. In kind it is functional, Chlorocebus sabaeus. The gist of the method:
as §1

Assay [16] relates to African green monkey. The assay can be described thus: Effect on tachycardia in African green monkey assessed as change in heart rate at 0.5 mg/kg, iv. In kind it is functional, Chlorocebus sabaeus. The gist of the method: as §1

Beta-2 adrenergic receptor, sequence (P07550 whole entry): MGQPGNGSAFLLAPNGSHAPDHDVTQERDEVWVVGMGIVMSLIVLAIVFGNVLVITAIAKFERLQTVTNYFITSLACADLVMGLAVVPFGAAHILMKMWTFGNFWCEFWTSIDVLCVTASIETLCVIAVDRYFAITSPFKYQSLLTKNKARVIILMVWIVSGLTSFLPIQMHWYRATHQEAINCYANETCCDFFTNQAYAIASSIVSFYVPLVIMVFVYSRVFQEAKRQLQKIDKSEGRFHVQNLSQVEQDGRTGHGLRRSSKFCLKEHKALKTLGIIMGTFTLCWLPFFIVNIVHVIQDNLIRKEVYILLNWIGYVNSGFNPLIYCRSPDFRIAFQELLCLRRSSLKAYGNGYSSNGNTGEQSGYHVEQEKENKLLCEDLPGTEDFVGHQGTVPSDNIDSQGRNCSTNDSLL
Beta-1 adrenergic receptor (Cavia porcellus), sequence (B0FL73 1-467): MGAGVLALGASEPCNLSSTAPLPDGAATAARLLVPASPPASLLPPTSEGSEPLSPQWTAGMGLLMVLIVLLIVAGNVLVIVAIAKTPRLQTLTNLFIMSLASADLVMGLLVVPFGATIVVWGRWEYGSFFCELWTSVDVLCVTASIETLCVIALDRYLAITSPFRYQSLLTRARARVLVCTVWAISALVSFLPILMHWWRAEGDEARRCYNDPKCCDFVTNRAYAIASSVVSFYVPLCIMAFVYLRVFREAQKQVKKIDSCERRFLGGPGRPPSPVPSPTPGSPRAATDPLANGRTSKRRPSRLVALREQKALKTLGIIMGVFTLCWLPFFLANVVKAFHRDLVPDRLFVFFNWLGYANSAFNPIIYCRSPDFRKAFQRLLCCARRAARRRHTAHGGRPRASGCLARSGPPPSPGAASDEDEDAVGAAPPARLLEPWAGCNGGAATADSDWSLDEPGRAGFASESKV

As for `CS(=O)(=O)Nc1cc([C@@H](O)CN[C@H](Cc2ccccc2)c2ccc(OC(F)F)cc2)ccc1O`, the Intrinsic activity in [1] is 107%. Besides, the Activity in assay [2] is 0.08; in assay [3] it was 26; in assay [7], 1.05. In assay [4], this molecule yielded an ED50 of 0.03 mg/kg. Further, the Ratio in assay [5] is above 25; in [6] it was 3.

For the molecule `COc1ccc([C@H](CCc2ccccc2)NC[C@H](O)Cc2ccc(O)c(NS(C)(=O)=O)c2)cc1OC`, the results for the inhibition constant (Ki) in [8], in [9] and in [12] were 9 nM, 1000 nM and 390 nM, respectively. The Intrinsic activity in assay [1] was determined as 84%. The results for the Ratio Ki in assay [10] and in assay [11] were 111 and 43, respectively. For the same molecule, the Activity in assay [2] is on record as -0.25; in [3], 29; in [7], 0.95.

Regarding `COc1ccc([C@H](CCc2ccc(Cl)cc2)NC[C@H](O)Cc2ccc(O)c(NS(C)(=O)=O)c2)cc1OC`, the Ki came out at 12 nM in assay [8], 1050 nM in assay [9] and 120 nM in assay [12]. The Intrinsic activity in assay [1] amounted to 89%. In addition, the Ratio Ki in assay [10] came to 88; in [11] it was 10. The results for the Activity in [2], in [3] and in assay [7] were -0.32, 32 and 0.87, respectively.

With `COc1ccc([C@@H](Cc2ccccc2)NC[C@@H](O)Cc2ccc(O)c(NS(C)(=O)=O)c2)cc1OC`, the figures for the Ki in assay [8], in [9] and in assay [12] were 6 nM, 2600 nM and 66 nM, respectively. The values for the Intrinsic activity in assay [1] and in assay [13] were 86% and 60%, respectively. The figures for the Activity in assay [2], in [3] and in assay [7] were -0.08, 24 and 1.06, respectively. In [4], this molecule registered a 50% effective dose (ED50) of 0.009 mg/kg. Further, the Ratio in [5] is above 55; in [6], 3.

With `CCOP(=O)(OCC)c1ccc(NC(=O)[C@@](C)(NC[C@H](O)c2ccc(O)c(NS(C)(=O)=O)c2)c2ccc(OC)cc2)cc1`, the 50% effect level in assay [4] (ED50) was put at a dose of 0.1 mg/kg. For the same molecule, the Ratio in assay [5] and in assay [6] was above 25 in each case.

`CS(=O)(=O)Nc1cc([C@@H](O)CNC(c2ccc(OC(F)F)cc2)c2ccc(OC(F)F)cc2)ccc1O` yielded a median effective dose (ED50) in assay [4] of 0.08 mg/kg. The Ratio in [5] was above 60; in assay [6] it was 6.

The molecule `COc1ccc(C(NC[C@H](O)c2ccc(O)c(NS(C)(=O)=O)c2F)c2ccc(OC)cc2)cc1` returned an inhibitory constant (Ki) in [8] of 1700 nM. For the same molecule, the Intrinsic activity in [1] is 24%. In addition, the Activity is listed as 0.39 in assay [14], -0.49 in assay [15] and 4 in [16].
